The results in this text go back to PubChem BioAssay.

Activity calls are given as the source filed them.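 The calls were made as follows, unless noted: active = inhibition of the reporter signal at or above 50%; inactive = inhibition below 50%.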

Experiment [1] can be described thus: inhibitors of TNFa-induced NFkB p65 translocation, primary screen, imaging, HUVEC, MLSMR starter and 10KST1 sets (AID 438;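 active = inhibition above 20% together with a positive visual image hit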;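 also: compound added about 3h40 before a 20 min TNFalpha stimulation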;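 as to inhibition: signal is the nuclear over cytoplasmic p65 intensity ratio per well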). The settings on record: HUVEC TNFa-induced p65 nuclear translocation; cell count: measured here: nuclei count (cytotoxicity indicator), at 2.08 µM; inhibition: at 2 µM, stronger effect = higher value, 0% TNFa-plus-vehicle, 100% no-TNFa wells.
Experiment [2] is described as follows: reduction of polyQ htt aggregates in cells – imaging, exon1htt(103Q)mCFP cells, high-content imaging, primary screen (AID 483;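 active = visual image review flags a hit and inhibition of aggregation exceeds 20%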;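 also: compound exposure lasted 3 days before fixation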;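 as to nuclei count: percent of the per-plate median nuclei count of sample wells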). The settings on record: exon1htt(103Q)mCFP cell line, aggregate imaging, at 2 µM; inhibition of aggregation: stronger effect = higher value; nuclei count: measured here: cell count, toxicity.
Experiment [3] is described as follows: endothelial E-selectin expression blockers – imaging, HUVEC, immunofluorescence, MLSMR starter and 10KST1 sets, primary screen (AID 487;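 active = visually confirmed hit in the image check and inhibition above 20%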;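 as to inhibition: signal is fraction of cell area covered by stained E-selectin grains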;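 as to nuclei count: 100% = median nuclei count of all wells on the same plate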). The note with it: HUVEC TNFalpha-induced E-selectin immunofluorescence imaging, at 2 µM; inhibition: stronger effect = higher value; nuclei count: measured here: cell number, toxicity.
In experiment [4] the target is Voltage-gated potassium channel subunit beta-2 (Rattus norvegicus) (UniProt P62483). In words: inhibitors of rat Kvbeta2 reductase activity – biochemical, NADPH fluorescence, primary screen (AID 622;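 active = fluorescence slope higher than the sample average by over 3 SD, cut at about -0.22 in these data, passing the limit was not always enough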;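 also: slope of raw intensity against log time taken from 70 to 1610 s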). The settings on record: recombinant KvBeta, 4-cyanobenzaldehyde reduction, at 10 µM, stronger effect = higher value.
Voltage-gated potassium channel subunit beta-2 (Rattus norvegicus), sequence (P62483 whole entry, looked up): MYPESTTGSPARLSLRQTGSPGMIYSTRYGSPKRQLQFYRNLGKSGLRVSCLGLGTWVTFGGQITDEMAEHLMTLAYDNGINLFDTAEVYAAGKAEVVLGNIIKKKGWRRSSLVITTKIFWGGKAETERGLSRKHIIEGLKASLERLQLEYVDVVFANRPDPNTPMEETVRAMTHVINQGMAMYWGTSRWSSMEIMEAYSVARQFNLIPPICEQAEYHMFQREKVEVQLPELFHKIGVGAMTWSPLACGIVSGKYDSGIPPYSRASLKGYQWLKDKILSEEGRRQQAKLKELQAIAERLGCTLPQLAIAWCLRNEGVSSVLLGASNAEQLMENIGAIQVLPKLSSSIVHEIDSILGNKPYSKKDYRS
For experiment [5] the target is unchanged. In words: enhancers of rat Kvbeta2 NADPH turnover – biochemical, NADPH fluorescence, primary screen (AID 623;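 active = NADPH fluorescence slope more negative than the mean of all samples by about 3 SD, 99.7% confidence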;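 also: fluorescence intensity change per second fitted from 20 to 320 s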). The settings on record: Recombinant KvBeta, NADPH fluorescence decrease slope, 10 min; at 10 µM; stronger effect = lower value.
Experiment [6] has as its target Alpha-2C adrenergic receptor (Homo sapiens) (UniProt P18825). In words: compounds altering alpha2C-coupled GIRK flux – cell-based, HEK293 alpha2C/GIRK1/2, thallium flux, primary screen (AID 624;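 active = fluorescence slope after compound addition differing from the mean of all screened samples at 99.7% confidence, in either direction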;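 also: slope of fluorescence ratio to pre-addition baseline per second over 15 to 24 s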). The settings on record: thallium flux BTC fluorescence, at 10 µM, actives lie on both sides.
Experiment [7] can be described thus: inhibitors of larval lipid processing in zebrafish, primary screen, whole organism, PED6 fluorescence, gall bladder and intestine (AID 686;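 active = a full or partial loss of lipid-probe fluorescence in the fish gall bladder, intestine or both, judged by eye; inactive = no fluorescence loss, or compound toxic to the fish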;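 also: signal comes from phospholipase A2 cleavage of quenched PED6 carried via bile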). The settings on record: Zebrafish larvae PED6 lipid processing, fluorescence scoring; screened at 20 µM (by protocol). Summed up: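 Doses: 20 µM single dose. Test system: live zebrafish larvae aged 5-7 days, whole organism. Quantity: five larvae per well. Measured by: By-eye fluorescence microscopy. Reagent: ingested quenched lipid PED6 at 100 nM. Read-out: visual per-well fluorescence inhibition score. Times: overnight exposure of larvae to compound plus PED6.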

A short description of experiment [8]: blockers of RIG-like receptor reporter activation – cell-based, Sendai virus stimulus, luciferase, 10K MLSCN set, TLR/RLR signaling modifier project, primary screen (AID 602276;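 active = inhibition at or above 50% at 10 µM; inactive = inhibition below 50%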;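 also: firefly luciferase from ISG56 promoter only with Renilla not read in this screen; 0% = Sendai virus plus DMSO and 100% = medium plus DMSO without virus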). The note with it: HEK293 RL24 IRF3 luciferase reporter, at 10 µM, stronger effect = higher value. In general terms: Reporter assays use an easily measured gene product as a stand-in for the process of interest.

Experiment [9] in a line: TLR3 IRF3 reporter activation blockers – cell-based, poly I:C stimulus, luciferase, 10K MLSCN set, primary screen (AID 602277). The note with it: HEK293-TLR3 RL24 IRF3 luciferase reporter, at 10 µM, stronger effect = higher value.

Alpha-2C adrenergic receptor (Homo sapiens), sequence (P18825 whole entry, looked up): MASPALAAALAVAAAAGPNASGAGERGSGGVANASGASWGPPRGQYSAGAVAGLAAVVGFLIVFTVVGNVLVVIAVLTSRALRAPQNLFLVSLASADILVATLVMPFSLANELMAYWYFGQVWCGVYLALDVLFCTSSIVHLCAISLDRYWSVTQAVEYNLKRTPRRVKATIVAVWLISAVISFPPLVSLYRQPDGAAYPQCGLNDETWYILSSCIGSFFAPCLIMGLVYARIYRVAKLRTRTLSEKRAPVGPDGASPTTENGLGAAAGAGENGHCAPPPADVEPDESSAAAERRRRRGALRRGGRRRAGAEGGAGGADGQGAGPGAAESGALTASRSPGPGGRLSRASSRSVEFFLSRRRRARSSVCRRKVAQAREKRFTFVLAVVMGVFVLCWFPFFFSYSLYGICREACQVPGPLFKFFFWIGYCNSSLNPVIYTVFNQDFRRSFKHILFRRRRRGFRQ

A word on the inhibition: it is the drop in the measured response relative to a control, in per cent. For `Cc1nn(Cc2ccccc2)c(C)c1NC(=O)c1cc(-c2ccco2)on1`, in [1], the cell count came to 408. Moreover, the inhibition was -8.1% (inactive) in [1], -15.3% (inactive) in [3], 9.89% (inactive) in experiment [8] and 12.8% (inactive) in [9]. Moreover, in [2], the inhibition of aggregation was -15.5% (inactive). Further, the nuclei count in [2] and in [3] was 101% in each case. In [4], the fluorescence slope was -0.347 (inactive). In experiment [5], the NADPH fluorescence slope is -6.8e-06 (inactive). In addition, the slope in experiment [6] is 0.00588 (inactive). Moreover, in experiment [7], the outcome was inactive.

Turning to `Cc1nc2cc(NC(=O)N3c4ccccc4CC3C)ccc2o1` (stereo unspecified), the cell count in experiment [1] is 574. In addition, the inhibition in experiment [1] is -2.2% (inactive); in experiment [3] it was -10.4% (inactive); in [8] it was 1.7% (inactive); in experiment [9], -4% (inactive). For the same compound, the inhibition of aggregation in experiment [2] was 7.4% (inactive). The nuclei count in experiment [2] was determined as 56.2%; in [3], 96.8%. For the same compound, the fluorescence slope in experiment [4] was -0.394 (inactive). Besides, the NADPH fluorescence slope in experiment [5] is -5.4e-05 (inactive). Besides, the slope in [6] is 0.00476 (inactive). The compound was called inactive in [7].

As to `Cc1ccc(F)cc1NC(=O)C1CCCN(c2ncccn2)C1` (stereo unspecified), in experiment [1], the cell count came out at 692. For the same compound, the inhibition in experiment [1] is -7.8% (inactive); in experiment [3], -56.9% (inactive); in [8], 7.51% (inactive); in experiment [9] it was 9.04% (inactive). The inhibition of aggregation in experiment [2] is -34.5% (inactive). For the same compound, the results for the nuclei count in experiment [2] and in [3] were 117% and 118%, respectively. For the same compound, the fluorescence slope in experiment [4] is -0.357 (inactive). The NADPH fluorescence slope in experiment [5] is -1.9e-05 (inactive). In addition, the slope in experiment [6] was 0.00523 (inactive). For the same compound, the result in experiment [7] was inactive.

As to `Cc1cc(C)nc(SCc2nnc(SCC(=O)Nc3ncc(C)s3)n2Cc2ccco2)n1`, the cell count in [1] came out at 422. Moreover, the inhibition is 3% (inactive) in experiment [1], -23.5% (inactive) in experiment [3], 8.75% (inactive) in experiment [8] and 11.7% (inactive) in [9]. Also, in experiment [2], the inhibition of aggregation is 7.1% (inactive). In addition, the nuclei count came to 98.6% in [2] and 103% in experiment [3]. The fluorescence slope in experiment [4] is -0.353 (inactive). For the same compound, the NADPH fluorescence slope in [5] is -6.9e-05 (inactive). For the same compound, the slope in [6] was 0.00544 (inactive). For the same compound, in experiment [7], the compound was classed as inactive.

On to `COC(=O)Nc1ccc(S(=O)(=O)N2CCCCCC2)cc1`, for which the cell count in [1] worked out at 336. Moreover, the inhibition in experiment [1] was -2.5% (inactive); in [3] it was -61.6% (inactive); in [8], 17.1% (inactive); in experiment [9], 19.7% (inactive). Further, the inhibition of aggregation in [2] is 1.8% (inactive). Also, the values for the nuclei count in experiment [2] and in experiment [3] were 100% and 127%, respectively. The fluorescence slope in [4] was -0.354 (inactive). The NADPH fluorescence slope in experiment [5] is 1.2e-05 (inactive). Also, the slope in [6] is 0.0065 (inactive). The outcome in experiment [7] was inactive.

Turning to `Cc1cc(C)nc(-n2nc(C)cc2NC(=O)c2ccc(Br)o2)n1`, the cell count in experiment [1] is 442. Besides, the inhibition in [1] was -7.3% (inactive); in experiment [3] it was 21.7% (inactive); in [8], -4.98% (inactive); in experiment [9] it was 20.1% (inactive). For the same compound, the inhibition of aggregation in experiment [2] is 18.7% (inactive). Besides, the nuclei count in [2] worked out at 90.1%; in experiment [3] it was 105%. Further, the fluorescence slope in [4] is -0.374 (inactive). Also, the NADPH fluorescence slope in experiment [5] is -5.8e-05 (inactive). For the same compound, the slope in experiment [6] was 0.00507 (inactive). The compound was classed as inactive in [7].

As to `O=C(c1cnn2c(C(F)F)cc(-c3ccccc3)nc12)N1CCN2CCCC2C1` (stereo unspecified), the cell count in experiment [1] worked out at 223. The inhibition in experiment [1] is -3.7% (inactive); in experiment [3] it was -87.1% (inactive); in [8], 15.8% (inactive); in experiment [9], 32.7% (inactive). The inhibition of aggregation in experiment [2] is 13% (inactive). Moreover, the nuclei count in [2] turned out to be 100%; in experiment [3], 129%. Also, the fluorescence slope in experiment [4] was -0.251 (inactive). In experiment [5], the NADPH fluorescence slope was -1.6e-05 (inactive). Also, the slope in experiment [6] was 0.00468 (inactive). Besides, the call in experiment [7] was inactive.

As for `CNC(=O)c1ccc2nc(NC(C)=O)sc2c1`, the cell count in experiment [1] came out at 382. Also, the inhibition is -10.3% (inactive) in experiment [1], 13.2% (inactive) in experiment [3], -11.9% (inactive) in [8] and -21.9% (inactive) in experiment [9]. Further, the inhibition of aggregation in [2] is 4.1% (inactive). Moreover, the figures for the nuclei count in experiment [2] and in experiment [3] were 74.6% and 56.8%, respectively. The fluorescence slope in experiment [4] was -0.327 (inactive). For the same compound, in experiment [5], the NADPH fluorescence slope is -6.5e-05 (inactive). In addition, the slope in [6] was 0.00564 (inactive). Further, the compound was classed as inactive in [7].

`COc1ccccc1N(CC(=O)NC1CCCC1)C(=O)c1csnn1`: the cell count in experiment [1] turned out to be 723. In addition, the inhibition is -1.7% (inactive) in experiment [1], -49.4% (inactive) in experiment [3], -0.44% (inactive) in experiment [8] and 1.68% (inactive) in experiment [9]. In addition, the inhibition of aggregation in experiment [2] is 10.7% (inactive). Further, the nuclei count amounted to 109% in experiment [2] and 126% in experiment [3]. Moreover, the fluorescence slope in experiment [4] was -0.365 (inactive). The NADPH fluorescence slope in [5] is -2.7e-05 (inactive). Moreover, the slope in experiment [6] was 0.00495 (inactive). Moreover, the result in experiment [7] was inactive.

As to `C=CCC1(O)C(=O)Nc2ccccc21` (stereo unspecified), the cell count in [1] is 585. Besides, the inhibition in experiment [1] was -13.3% (inactive); in experiment [3], -66.6% (inactive); in [8] it was 16.6% (inactive); in experiment [9], 18.3% (inactive). The inhibition of aggregation in experiment [2] is -5.5% (inactive). Also, the nuclei count in experiment [2] turned out to be 106%; in [3], 115%. Besides, in experiment [4], the fluorescence slope is -0.339 (inactive). For the same compound, the NADPH fluorescence slope in [5] is -5.2e-05 (inactive). Besides, the slope in [6] was 0.00522 (inactive). Besides, the compound was called inactive in experiment [7].

For `O=C(NC1CCCCCC1)c1cc(S(=O)(=O)N2CCC3(CC2)OCCO3)ccc1F`, the cell count in [1] turned out to be 503. In addition, the inhibition in [1] is -21.4% (inactive); in experiment [3], -16.2% (inactive); in experiment [8] it was -15.5% (inactive); in [9], -37.6% (inactive). In addition, the inhibition of aggregation in experiment [2] was -53.3% (inactive). Also, the nuclei count in [2] amounted to 72.9%; in [3], 83.7%. Also, the fluorescence slope in [4] is -0.36 (inactive). Also, the NADPH fluorescence slope in [5] is 9e-06 (inactive). Also, in experiment [6], the slope was 0.00552 (inactive). Further, the compound was classed as inactive in experiment [7].

As for `CCCCn1c(SCc2ccc(Cl)cc2)nc2c1c(=O)[nH]c(=O)n2C`, the cell count in experiment [1] amounted to 396. For the same compound, the inhibition was 9% (inactive) in [1], -1.3% (inactive) in experiment [3], 10.9% (inactive) in experiment [8] and 14.5% (inactive) in experiment [9]. The inhibition of aggregation in [2] was 8.8% (inactive). The nuclei count in experiment [2] amounted to 109%; in experiment [3], 98.4%. Besides, the fluorescence slope in experiment [4] was -0.347 (inactive). Moreover, in experiment [5], the NADPH fluorescence slope is -4.9e-05 (inactive). In addition, the slope in [6] was 0.00466 (inactive). Besides, the result in experiment [7] was inactive.

For `O=C(c1ccccc1)c1ccc(N2CCNCC2)cc1`, the cell count in experiment [1] stood at 395. The inhibition in experiment [1] is 4.3% (inactive); in experiment [3], 2.4% (inactive); in [8] it was -41.5% (inactive); in experiment [9] it was -73.5% (inactive). Moreover, the inhibition of aggregation in experiment [2] was -14.4% (inactive). In addition, the nuclei count in experiment [2] came to 92.6%; in experiment [3] it was 102%. Further, the fluorescence slope in [4] is -0.518 (inactive). The NADPH fluorescence slope in [5] is 5.3e-06 (inactive). For the same compound, the slope in [6] was 0.00569 (inactive). Besides, the call in experiment [7] was inactive.
